# pEC50, pIC50: −log10 of the molar value.
# Key:
# Assay type in all cases: functional, organism-based
# [1] = species on record: Rattus norvegicus; experiment: Effective concentration was measured for the release of accumulated [3H]dopamine from chopped striatum of rat
# How it was run: (§1)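 Chopped rat cortex (NE) or corpus striatum (DA) from untreated rats loaded with 10^-6 M [3H]NE or [3H]dopamine, then washed. Exposed to drug (10^-7 to 10^-3 M) for 30 min, then centrifuged. Amines separated from deaminated metabolites on Dowex 50 Na+ and counted by scintillation with recovery correction. Release = % of total label found in medium. EC50 = half-maximal concentration; 3-4 experiments.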
# [2] = species on record: Rattus norvegicus; experiment: Effective concentration was measured for the release of accumulated [3H]NE from chopped cortex of rat; how it was run: as §1
# [3] = species on record: Rattus norvegicus; experiment: Inhibitory concentration against uptake of [3H]NE into chopped cerebral cortical tissue from rat brain
# How it was run: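 Chopped rat cerebral cortex preincubated 10 min at 37 °C in physiological salt solution (95% O2-5% CO2) with drug at 10^-8 to 10^-3 M. [3H]NE then added to 10^-7 M final. Uptake stopped by centrifugation. Tissue ethanol extract and medium counted by scintillation. Inhibition taken as % of control; 3-4 experiments.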
Structure (SMILES),pEC50 ([1]; Rattus norvegicus),pEC50 ([2]; Rattus norvegicus),"pIC50 ([3]; Rattus norvegicus, Brain)",pEC50 [1],pEC50 [2],pIC50 [3]
N[C@H]1CC2C[C@@H]1c1ccccc12,3.10,3.20,4.00,–,–,–
N[C@@H]1CC2C[C@@H]1c1ccccc12,3.73,4.80,5.96,–,–,–
NC1CC2CCC1c1ccccc12 (stereo in doubt; 1a),–,–,–,3.72,3.83,6.10
CNC1CC2CCC1c1ccccc12 (stereo in doubt; 1b),–,–,–,3.73,3.75,6.10
NC1CC2CCC1c1ccccc12 (stereo in doubt; 2a),–,–,–,3.17,3.00,4.41
CNC1CC2CCC1c1ccccc12 (stereo in doubt; 2b),–,–,–,< 3.00,< 3.00,4.32
CNC1CC2CC1c1ccccc12 (stereo in doubt; 3b),–,–,–,3.57,3.35,5.74
CNC1CC2CC1c1ccccc12 (stereo in doubt; 4b),–,–,–,< 3.00,< 3.00,3.43
C[C@H](N)Cc1ccccc1 [DEXTROAMPHETAMINE],4.96,6.10,6.70,–,–,–
C[C@@H](N)Cc1ccccc1 [LEVAMFETAMINE],4.21,5.77,6.30,–,–,–
